# Test results from ChEMBL document CHEMBL4689842, “EUbOPEN Chemogenomics Library wave 1” (2021).
# System: HEK-293T
# Test: Multiplex assay against HEK293T;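 on Population Tubulin-Different-Phenotype (%): share of the cells with healthy nuclei that show this phenotype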
# Type: toxicity, cell-based
# Conditions: human
# How it was run: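 Per cents of healthy-nucleus cells form the tubulin, mitochondrial-mass and membrane-permeability phenotype values. Live cells were stained at seeding with Hoechst33342, BioTracker Green Microtubule Cytoskeleton Dye, MitoTracker Red and Annexin V Alexa Fluor 680. After compound addition they were imaged on a CQ1 microscope at 37°C and 5% CO2, and CellPathfinder machine-learning gating split them into Hoechst high-intensity objects or normal cells, normal cells into healthy, pyknosed or fragmented nuclei, and pyknosed cells into mitotic or apoptotic.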
# [1] = 12 h, 1 µM, compound concentration 1 uM, replicate 1
# [2] = 12 h, 1 µM, compound concentration 1 uM, replicate 2
# [3] = 12 h, 10 µM, compound concentration 10 uM, replicate 1
# [4] = 12 h, 10 µM, compound concentration 10 uM, replicate 2
# [5] = 24 h, 1 µM, compound concentration 1 uM, replicate 1
# [6] = 24 h, 1 µM, compound concentration 1 uM, replicate 2
# [7] = 24 h, 10 µM, compound concentration 10 uM, replicate 1
# [8] = 24 h, 10 µM, compound concentration 10 uM, replicate 2
# [9] = 48 h, 1 µM, compound concentration 1 uM, replicate 1
# [10] = 48 h, 1 µM, compound concentration 1 uM, replicate 2
# [11] = 48 h, 10 µM, compound concentration 10 uM, replicate 1
# [12] = 48 h, 10 µM, compound concentration 10 uM, replicate 2
compound,measurement,setting,value
CN1CCN(Cc2ccc(Nc3ncc(Cl)c(Nc4ccccc4S(=O)(=O)N(C)C)n3)cc2)CC1 [DUBERMATINIB],Population Apoptotic (%),[1],48%
same,Population Fragmented Nuclei (%),[1],14%
same,Population Healthy Nuclei (%),[1],42%
same,Population Hoechst High Intensity Objects (%),[1],12%
same,Population Membrane Permeable-Phenotype (%),[1],0%
same,Population Mitochondria Different-Phenotype (%),[1],72%
same,Population Mitotic Cells (%),[1],51%
same,Population Normal (%),[1],87%
same,Population Pyknosed Nuclei (%),[1],42%
same,Population Tubulin-Different-Phenotype (%),[1],35%
same,Total Cell Count,[1],297
same,Population Apoptotic (%),[2],13%
same,Population Fragmented Nuclei (%),[2],8%
same,Population Healthy Nuclei (%),[2],55%
same,Population Hoechst High Intensity Objects (%),[2],2%
same,Population Membrane Permeable-Phenotype (%),[2],5%
same,Population Mitochondria Different-Phenotype (%),[2],14%
same,Population Mitotic Cells (%),[2],86%
same,Population Normal (%),[2],97%
same,Population Pyknosed Nuclei (%),[2],35%
same,Population Tubulin-Different-Phenotype (%),[2],14%
same,Total Cell Count,[2],174
same,Population Apoptotic (%),[3],62%
same,Population Fragmented Nuclei (%),[3],11%
same,Population Healthy Nuclei (%),[3],40%
same,Population Hoechst High Intensity Objects (%),[3],18%
same,Population Membrane Permeable-Phenotype (%),[3],1%
same,Population Mitochondria Different-Phenotype (%),[3],96%
same,Population Mitotic Cells (%),[3],38%
same,Population Normal (%),[3],81%
same,Population Pyknosed Nuclei (%),[3],47%
same,Population Tubulin-Different-Phenotype (%),[3],88%
same,Total Cell Count,[3],258
same,Population Apoptotic (%),[4],16%
same,Population Fragmented Nuclei (%),[4],14%
same,Population Healthy Nuclei (%),[4],59%
same,Population Hoechst High Intensity Objects (%),[4],4%
same,Population Membrane Permeable-Phenotype (%),[4],2%
same,Population Mitochondria Different-Phenotype (%),[4],32%
same,Population Mitotic Cells (%),[4],83%
same,Population Normal (%),[4],95%
same,Population Pyknosed Nuclei (%),[4],26%
same,Population Tubulin-Different-Phenotype (%),[4],33%
same,Total Cell Count,[4],214
same,Population Apoptotic (%),[5],53%
same,Population Fragmented Nuclei (%),[5],15%
same,Population Healthy Nuclei (%),[5],45%
same,Population Hoechst High Intensity Objects (%),[5],10%
same,Population Membrane Permeable-Phenotype (%),[5],0%
same,Population Mitochondria Different-Phenotype (%),[5],59%
same,Population Mitotic Cells (%),[5],46%
same,Population Normal (%),[5],89%
same,Population Pyknosed Nuclei (%),[5],39%
same,Population Tubulin-Different-Phenotype (%),[5],31%
same,Total Cell Count,[5],290
same,Population Apoptotic (%),[6],27%
same,Population Fragmented Nuclei (%),[6],19%
same,Population Healthy Nuclei (%),[6],69%
same,Population Hoechst High Intensity Objects (%),[6],3%
same,Population Membrane Permeable-Phenotype (%),[6],16%
same,Population Mitochondria Different-Phenotype (%),[6],5%
same,Population Mitotic Cells (%),[6],72%
same,Population Normal (%),[6],96%
same,Population Pyknosed Nuclei (%),[6],11%
same,Population Tubulin-Different-Phenotype (%),[6],17%
same,Total Cell Count,[6],206
same,Population Apoptotic (%),[7],69%
same,Population Fragmented Nuclei (%),[7],15%
same,Population Healthy Nuclei (%),[7],33%
same,Population Hoechst High Intensity Objects (%),[7],18%
same,Population Mitochondria Different-Phenotype (%),[7],88%
same,Population Mitotic Cells (%),[7],30%
same,Population Normal (%),[7],81%
same,Population Pyknosed Nuclei (%),[7],50%
same,Population Tubulin-Different-Phenotype (%),[7],80%
same,Total Cell Count,[7],270
same,Population Apoptotic (%),[8],28%
same,Population Fragmented Nuclei (%),[8],19%
same,Population Healthy Nuclei (%),[8],42%
same,Population Hoechst High Intensity Objects (%),[8],6%
same,Population Membrane Permeable-Phenotype (%),[8],1%
same,Population Mitochondria Different-Phenotype (%),[8],21%
same,Population Mitotic Cells (%),[8],71%
same,Population Normal (%),[8],93%
same,Population Pyknosed Nuclei (%),[8],38%
same,Population Tubulin-Different-Phenotype (%),[8],25%
same,Total Cell Count,[8],222
same,Population Apoptotic (%),[9],60%
same,Population Fragmented Nuclei (%),[9],26%
same,Population Healthy Nuclei (%),[9],51%
same,Population Hoechst High Intensity Objects (%),[9],10%
same,Population Membrane Permeable-Phenotype (%),[9],4%
same,Population Mitochondria Different-Phenotype (%),[9],26%
same,Population Mitotic Cells (%),[9],39%
same,Population Normal (%),[9],89%
same,Population Pyknosed Nuclei (%),[9],22%
same,Population Tubulin-Different-Phenotype (%),[9],24%
same,Total Cell Count,[9],316
same,Population Apoptotic (%),[10],38%
same,Population Fragmented Nuclei (%),[10],21%
same,Population Healthy Nuclei (%),[10],73%
same,Population Hoechst High Intensity Objects (%),[10],6%
same,Population Membrane Permeable-Phenotype (%),[10],20%
same,Population Mitochondria Different-Phenotype (%),[10],1%
same,Population Mitotic Cells (%),[10],61%
same,Population Normal (%),[10],93%
same,Population Pyknosed Nuclei (%),[10],5%
same,Population Tubulin-Different-Phenotype (%),[10],17%
same,Total Cell Count,[10],259
same,Population Apoptotic (%),[11],65%
same,Population Healthy Nuclei (%),[11],24%
same,Population Hoechst High Intensity Objects (%),[11],15%
same,Population Membrane Permeable-Phenotype (%),[11],0%
same,Population Mitochondria Different-Phenotype (%),[11],83%
same,Population Mitotic Cells (%),[11],34%
same,Population Normal (%),[11],84%
same,Population Pyknosed Nuclei (%),[11],58%
same,Population Tubulin-Different-Phenotype (%),[11],70%
same,Total Cell Count,[11],267
same,Population Apoptotic (%),[12],29%
same,Population Fragmented Nuclei (%),[12],17%
same,Population Healthy Nuclei (%),[12],36%
same,Population Hoechst High Intensity Objects (%),[12],6%
same,Population Membrane Permeable-Phenotype (%),[12],2%
same,Population Mitochondria Different-Phenotype (%),[12],32%
same,Population Mitotic Cells (%),[12],70%
same,Population Normal (%),[12],93%
same,Population Pyknosed Nuclei (%),[12],46%
same,Population Tubulin-Different-Phenotype (%),[12],35%
same,Total Cell Count,[12],210
